Results from ChEMBL document CHEMBL1153974, “Piperidinyl-2-phenethylamino inhibitors of DPP-IV for the treatment of type 2 diabetes” (Bioorg Med Chem Lett, 2009).

Tests used:
[1] = Volume of distribution at steady state in human at 15 mg; format: ADME, organism-based; conditions: in vivo, read-out: Vdss
Procedure, shortened: (§1)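 Human values projected from rat and dog ADME data by modeling; predicted plasma concentration–time profiles generated at varying doses.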

[2] = Half life in human at 15 mg; format: ADME, organism-based; conditions: in vivo; procedure, shortened: as §1
[3] = Bioavailability in human at 15 mg; format: ADME, organism-based; conditions: in vivo; procedure, shortened: as §1
[4] = system: Rattus norvegicus; assay: Inhibition of DPP4 in rat plasma at 5 mg/kg, po assessed as time required to inhibit 50% by PK/PD analysis; format: functional
[5] = Bioavailability in rat at 1 mg/kg, iv and 5 mg/kg, po; format: ADME, organism-based; conditions: in vivo
[6] = target: Dipeptidyl peptidase 2 (Homo sapiens, UniProt Q9UHL4); assay: Inhibition of human DPP2
[7] = Clearance in rat plasma at 1 mg/kg, iv and 5 mg/kg, po; format: ADME, organism-based
[8] = Volume of distribution at steady state in rat at 1 mg/kg, iv; format: ADME, organism-based; design: dose 1 mg/kg, route intravenous; conditions: in vivo, read-out: Vdss
[9] = Half life in rat at 1 mg/kg, iv; format: ADME, organism-based; design: dose 1 mg/kg, route intravenous; conditions: in vivo
[10] = Clearance in dog plasma at 1 mg/kg, iv and 1 mg/kg, po; format: ADME, organism-based, Canis lupus familiaris
[11] = Volume of distribution at steady state in dog at 1 mg/kg, iv; format: ADME, organism-based, Canis lupus familiaris; design: dose 1 mg/kg, route intravenous; conditions: in vivo, read-out: Vdss
[12] = Half life dog at 1 mg/kg, iv; format: ADME, organism-based, Canis lupus familiaris; design: dose 1 mg/kg, route intravenous; conditions: in vivo
[13] = Bioavailability in dog at 1 mg/kg, iv and 1 mg/kg, po; format: ADME, organism-based, Canis lupus familiaris; conditions: in vivo
[14] = Clearance in human plasma at 15 mg; format: ADME, organism-based; procedure, shortened: as §1
[15] = target: Dipeptidyl peptidase 4 (Homo sapiens, UniProt P27487); assay: Inhibition of human DPP4
Chain of Dipeptidyl peptidase 4 (P27487 whole entry): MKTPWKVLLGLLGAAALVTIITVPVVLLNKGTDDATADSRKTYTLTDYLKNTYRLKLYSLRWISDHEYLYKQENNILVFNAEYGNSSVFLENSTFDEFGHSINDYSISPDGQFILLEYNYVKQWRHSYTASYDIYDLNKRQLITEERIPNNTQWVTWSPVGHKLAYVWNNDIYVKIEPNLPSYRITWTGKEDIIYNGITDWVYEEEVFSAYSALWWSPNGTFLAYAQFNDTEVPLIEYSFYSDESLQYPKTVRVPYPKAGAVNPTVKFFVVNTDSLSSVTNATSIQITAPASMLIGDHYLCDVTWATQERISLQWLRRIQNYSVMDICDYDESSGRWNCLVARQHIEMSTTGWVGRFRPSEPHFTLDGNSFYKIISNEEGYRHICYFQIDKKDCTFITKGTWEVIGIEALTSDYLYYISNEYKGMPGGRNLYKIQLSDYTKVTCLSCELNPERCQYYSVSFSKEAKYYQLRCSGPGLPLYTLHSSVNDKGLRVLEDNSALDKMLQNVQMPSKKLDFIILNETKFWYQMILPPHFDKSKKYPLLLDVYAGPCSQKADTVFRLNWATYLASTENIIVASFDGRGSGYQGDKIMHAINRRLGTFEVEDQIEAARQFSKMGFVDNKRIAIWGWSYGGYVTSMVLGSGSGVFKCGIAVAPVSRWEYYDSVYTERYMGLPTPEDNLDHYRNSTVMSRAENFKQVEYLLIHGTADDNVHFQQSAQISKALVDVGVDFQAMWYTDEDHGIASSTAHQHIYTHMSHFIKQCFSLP

[16] = target: Voltage-gated inwardly rectifying potassium channel KCNH2 (Homo sapiens, UniProt Q12809); assay: Inhibition of human ERG by patch-clamp assay
Chain of Voltage-gated inwardly rectifying potassium channel KCNH2 (Q12809 whole entry): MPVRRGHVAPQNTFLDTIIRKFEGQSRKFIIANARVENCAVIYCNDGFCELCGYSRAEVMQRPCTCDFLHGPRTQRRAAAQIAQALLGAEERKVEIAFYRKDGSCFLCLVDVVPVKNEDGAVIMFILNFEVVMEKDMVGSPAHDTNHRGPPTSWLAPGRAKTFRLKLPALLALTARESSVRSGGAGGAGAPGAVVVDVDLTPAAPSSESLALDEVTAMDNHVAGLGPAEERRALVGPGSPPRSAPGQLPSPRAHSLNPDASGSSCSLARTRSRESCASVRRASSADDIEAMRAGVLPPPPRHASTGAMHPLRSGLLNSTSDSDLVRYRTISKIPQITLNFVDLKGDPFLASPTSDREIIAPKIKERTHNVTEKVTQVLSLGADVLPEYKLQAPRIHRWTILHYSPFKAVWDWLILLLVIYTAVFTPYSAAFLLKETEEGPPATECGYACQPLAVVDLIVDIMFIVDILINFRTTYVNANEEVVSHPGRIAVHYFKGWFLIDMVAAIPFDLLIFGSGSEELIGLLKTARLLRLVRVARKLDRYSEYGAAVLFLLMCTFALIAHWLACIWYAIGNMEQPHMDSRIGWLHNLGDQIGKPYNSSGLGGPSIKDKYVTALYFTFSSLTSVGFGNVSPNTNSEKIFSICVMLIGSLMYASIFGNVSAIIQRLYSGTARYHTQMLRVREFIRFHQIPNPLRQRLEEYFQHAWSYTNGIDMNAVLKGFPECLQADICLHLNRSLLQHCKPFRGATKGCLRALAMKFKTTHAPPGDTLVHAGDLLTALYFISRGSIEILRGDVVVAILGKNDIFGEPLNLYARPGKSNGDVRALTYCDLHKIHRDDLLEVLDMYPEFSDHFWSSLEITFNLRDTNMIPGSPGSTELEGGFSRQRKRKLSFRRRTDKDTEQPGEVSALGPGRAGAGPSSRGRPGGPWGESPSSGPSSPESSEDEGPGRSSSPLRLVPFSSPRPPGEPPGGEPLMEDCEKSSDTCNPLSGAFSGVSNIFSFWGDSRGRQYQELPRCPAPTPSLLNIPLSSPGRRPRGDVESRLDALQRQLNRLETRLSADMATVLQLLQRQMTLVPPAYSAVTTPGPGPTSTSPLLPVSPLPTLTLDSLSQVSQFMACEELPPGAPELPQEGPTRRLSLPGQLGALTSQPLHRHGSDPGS

| Compound | Activity [4] [h] | IC50 [6] [µM] | IC50 [15] [µM] | further results |
| --- | --- | --- | --- | --- |
| Cc1cc2ncc(C(=O)N3CCC([C@H](N)Cc4cc(F)c(F)cc4F)CC3)c(C)n2n1 | >20 | 16.8 |  | Vd [1]: 1 L/kg; half-life [2]: 3.5 h; bioavailability [3]: 70%; bioavailability [5]: 70%; clearance [7]: 18 mL/min/kg; Vd [8]: 2.2 L/kg; half-life [9]: 5.09 h; clearance [10]: 12.9 mL/min/kg; Vd [11]: 2.2 L/kg; half-life [12]: 3.71 h; bioavailability [13]: 52%; clearance [14]: 3.4 mL/min/kg |
| N[C@H](Cc1cc(F)c(F)cc1F)C1CCN(C(=O)c2ccc(F)cc2F)CC1 |  | 11.1 |  |  |
| Nc1nccnc1C(=O)N1CCC([C@H](N)Cc2cc(F)c(F)cc2F)CC1 |  | 9.11 |  |  |
| NCCc1cc(F)c(F)cc1F |  |  | > 30 |  |
| N[C@H](Cc1cc(F)c(F)cc1F)C1CCN(C(=O)c2cc3ccccc3cn2)CC1 |  | 10.2 |  |  |
| N[C@H](Cc1cc(F)c(F)cc1F)CC1CCCCC1 |  |  | > 30 |  |
| Fc1cc(F)c(C[C@@H]2CCCCN2)cc1F |  |  | > 30 |  |
| N[C@H](Cc1cc(F)c(F)cc1F)C1CCN(C(=O)c2cnc3ncccn23)CC1 | >24 | 10.8 |  |  |
| Cc1ncc(C)c(C(=O)N2CCC([C@H](N)Cc3cc(F)c(F)cc3F)CC2)n1 | 8 | > 30 |  | IC50 [16]: 85 µM |
| Cc1nccnc1C(=O)N1CCC([C@H](N)Cc2cc(F)c(F)cc2F)CC1 | 12 | > 30 |  | IC50 [16]: 55 µM |
